Results as given in ChEMBL document CHEMBL4673214, “Synthesis and antibacterial bioactivities of cationic deacetyl linezolid amphiphiles” (Eur J Med Chem, 2018).
Activity calls are given as the source filed them. The calls are words filed in the database; no cut-off is given here.

How the values were obtained:
[1] = system: Escherichia coli; test: Antibiofilm activity against 72 hrs preformed biofilm of Escherichia coli ATCC 25922 assessed as biofilm viability at 64 ug/ml incubated for 24 hrs by […] (reference value: 16.1 log10CFU); assay type: functional; settings: dose 64 µg/ml
Outline: (§1)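 E. coli from mid-log phase was diluted to ~10^5 CFU/mL in M9 medium with 0.02% casamino acids and 0.5% glycerol and formed biofilm without shaking for 72 h. Wells were PBS-washed, then treated with 2-128 µg/mL for 24 h at 37 °C; medium-only wells served as control. Cells were released with trypsin-EDTA and plated as tenfold dilutions. Viability was given as log10 CFU/well.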

[2] = system: Escherichia coli; test: Bactericidal activity against early exponential phase of Escherichia coli ATCC 25922 at 4X MIC measured after 2 to 6 hrs hrs by time-kill kinetic assay; assay type: functional, organism-based; settings: time 2-6 hrs
Outline: (§2)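 An overnight culture was diluted 1:10,000 in MHB and shaken at 225 rpm and 37 °C for 2 h (early exponential phase), then exposed to compound. Samples taken at intervals were centrifuged, resuspended in PBS, plated as tenfold dilutions on MHA and incubated overnight at 37 °C. CFU/mL were counted. Biological replicates were run.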

[3] = system: Escherichia coli; test: Antibiofilm activity against 72 hrs preformed biofilm of Escherichia coli ATCC 25922 assessed as biofilm viability at 4 ug/ml incubated for 24 hrs by […] (reference value: 16.1 log10CFU); assay type: functional; settings: dose 4 µg/ml; outline: as §1
[4] = system: Staphylococcus aureus; test: Antibacterial activity against methicillin-resistant Staphylococcus aureus assessed as reduction in bacterial growth following incubation in 50% MHB medium and 50% plasma and meaured after incubation with compound for 20 to 24 hrs by agar plate method; assay type: functional; settings: time 20-24 hrs
Outline: (§3)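 Sheep plasma obtained by centrifuging defibrinated blood at 3500 rpm for 10 min; serum isolated in serum tubes. MRSA at 10^5 CFU/mL in 50% MHB plus 50% serum, plasma or blood, or in MHB alone. Compound dilutions (512 to 4 µg/mL, pre-mixing) added 50 µL to 150 µL bacteria, 37 °C for 20-24 h. Then 20 µL plated on MHA, 37 °C 20-24 h; MBC taken as no colonies. Two repeats.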

[5] = system: Escherichia coli; test: Antibiofilm activity against 72 hrs preformed biofilm of Escherichia coli ATCC 25922 assessed as biofilm viability at 128 ug/ml incubated for 24 hrs by […] (reference value: 16.1 log10CFU); assay type: functional; settings: dose 128 µg/ml; outline: as §1
[6] = system: Staphylococcus aureus; test: Antibiofilm activity against 24 hrs preformed biofilm of Staphylococcus aureus ATCC 29213 assessed as biofilm viability at 8 ug/ml incubated for 24 hrs by crystal violet staining analysis (reference value: 18.9 1og10CFU); assay type: functional; settings: dose 8 µg/ml
[7] = system: Staphylococcus aureus; test: Antibiofilm activity against 24 hrs preformed biofilm of Staphylococcus aureus ATCC 29213 assessed as biofilm viability at 128 ug/ml incubated for 24 hrs by crystal violet staining analysis (reference value: 18.9 1og10CFU); assay type: functional; settings: dose 128 µg/ml
[8] = system: Staphylococcus aureus; test: Antibacterial activity against methicillin-resistant Staphylococcus aureus assessed as reduction in bacterial growth following incubation in MHB medium and meaured after incubation with compound for 20 to 24 hrs by agar plate method; assay type: functional; settings: time 20-24 hrs; outline: as §3
[9] = Solubility of the compound in water at room temperature; assay type: physicochemical; settings: buffer
[10] = system: Staphylococcus aureus; test: Antibacterial activity against methicillin-resistant Staphylococcus aureus assessed as reduction in bacterial growth following incubation in 50% MHB medium and 50% serum and meaured after incubation with compound for 20 to 24 hrs by agar plate method; assay type: functional; settings: time 20-24 hrs; outline: as §3
[11] = system: Staphylococcus aureus; test: Resistance ratio of compound MIC for methicillin-resistant Staphylococcus aureus after 20 passages to compound MIC for methicillin-resistant Staphylococcus aureus after 16 to 20 hrs by CLSI-based broth microdilution method; assay type: functional
Outline: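 Serial passaging: after each 24 h MIC assay, cells grown at 1/2 MIC were transferred and the MIC assayed again, for 20 passages. Done with S. aureus, E. coli and MRSA. MIC plotted against days of passage. Experiment repeated twice.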

[12] = system: Escherichia coli; test: Antibiofilm activity against 72 hrs preformed biofilm of Escherichia coli ATCC 25922 assessed as biofilm viability at 2 ug/ml incubated for 24 hrs by […] (reference value: 16.1 log10CFU); assay type: functional; settings: dose 2 µg/ml; outline: as §1
[13] = system: Staphylococcus aureus; test: Antibiofilm activity against 24 hrs preformed biofilm of Staphylococcus aureus ATCC 29213 assessed as biofilm viability at 32 ug/ml incubated for 24 hrs by crystal violet staining analysis (reference value: 18.9 1og10CFU); assay type: functional; settings: dose 32 µg/ml
[14] = system: Escherichia coli; test: Antibiofilm activity against 72 hrs preformed biofilm of Escherichia coli ATCC 25922 assessed as biofilm viability at 32 ug/ml incubated for 24 hrs by […] (reference value: 16.1 log10CFU); assay type: functional; settings: dose 32 µg/ml; outline: as §1
[15] = system: Escherichia coli; test: Antibiofilm activity against 72 hrs preformed biofilm of Escherichia coli ATCC 25922 assessed as biofilm viability at 8 ug/ml incubated for 24 hrs by […] (reference value: 16.1 log10CFU); assay type: functional; settings: dose 8 µg/ml; outline: as §1
[16] = Selectivity index, ratio of HC50 for Sheep erythrocytes to MIC for Staphylococcus aureus ATCC 29213; assay type: toxicity
[17] = system: Staphylococcus aureus; test: Antibiofilm activity against 24 hrs preformed biofilm of Staphylococcus aureus ATCC 29213 assessed as eradication of preformed biofilm incubated for 24 hrs by crystal violet staining assay; assay type: functional
[18] = system: Staphylococcus aureus; test: Antibacterial activity against Staphylococcus aureus ATCC 29213 assessed as reduction in bacterial growth compound preincubated with 50% sheep plasma for 0 hrs followed by incubation for 20 to 24 hrs by agar plate method; assay type: functional; settings: time 20-24 hrs
Outline: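 Sheep plasma came from centrifuged defibrinated blood. Compound at 512 µg/mL in 50% water/50% plasma was preincubated at 37 °C for 0, 3 or 6 h, then serially diluted (256 to 4 µg/mL). Dilutions were mixed 1:3 with S. aureus suspension (10^5 CFU/mL) and incubated 20-24 h at 37 °C. MBC was taken as no colonies after 20 µL was plated on agar.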

[19] = system: Staphylococcus aureus; test: Bactericidal activity against early exponential phase of Staphylococcus aureus ATCC 29213 at 6X MIC measured after 6 hrs by time-kill kinetic assay; assay type: functional, organism-based; outline: as §2
[20] = Hemolytic activity in sheep RBC incubated for 1 hr; assay type: ADME, cell-based, Ovis aries, Erythrocyte; settings: sheep red blood cells (erythrocytes)
Outline: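 Sheep RBCs were resuspended at 5% in PBS and mixed 3:1 with serial dilutions (2560 to 5 µg/mL, pre-mixing levels), then incubated 1 h at 37 °C. After centrifugation, supernatant A540 was read. Hemolysis % was calculated as (A−A0)/(Atotal−A0)×100, with untreated RBCs as 0% and 0.1% Triton X-100 as total lysis.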

[21] = system: Staphylococcus aureus; test: Antibiofilm activity against 24 hrs preformed biofilm of Staphylococcus aureus ATCC 29213 assessed as biofilm viability at 2 ug/ml incubated for 24 hrs by crystal violet staining analysis (reference value: 18.9 1og10CFU); assay type: functional; settings: dose 2 µg/ml
[22] = system: Staphylococcus aureus; test: Antibiofilm activity against Staphylococcus aureus ATCC 29213 assessed as inhibition of biofilm formation incubated for 24 hrs by crystal violet staining assay; assay type: functional
Outline: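 Twofold serial dilutions in MHB received 1:1000-diluted exponential-phase bacteria and were incubated 24 h at 37 °C. Wells were rinsed, stained with 0.1% crystal violet for 10 min and dissolved in ethanol, and OD540 was read. MBIC80 was the concentration inhibiting 80% of biofilm formation versus untreated wells, taken from dose-response curves.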

## CCCCCCCCCCCN(C[C@H]1CN(c2ccc(N3CCOCC3)c(F)c2)C(=O)O1)C(=O)[C@@H](N)CCCCN.Cl.Cl
[1]
  Activity: 6 log10CFU
[2]
  Activity: Active
[3]
  Activity: 8.5 log10CFU
[4]
  MBC: 128 µg/mL
[5]
  Activity: 5.3 log10CFU
[6]
  Activity: 9.9 log10CFU
[7]
  Activity: 4.7 log10CFU
[8]
  MBC: 128 µg/mL
[9]
  solubility: Soluble
[10]
  MBC: > 128 µg/mL
[11]
  Ratio: 2
[12]
  Activity: 10.2 log10CFU
[13]
  Activity: 7.5 log10CFU
[14]
  Activity: 6.1 log10CFU
[15]
  Activity: 8 log10CFU
[16]
  selectivity ratio: 50
[17]
  MBEC: 64 µg/mL
  MBEC80: 50.2 µg/mL
  MBEC90: 59.8 µg/mL
[18]
  MBC: 64 µg/mL
[19]
  Activity: Active
[20]
  HC50 at 1 h: 100 µg/mL
[21]
  Activity: 13.9 log10CFU
[22]
  MBIC80: 25.9 µg/mL
  MBIC90: 34.1 µg/mL
